The source made the active and inactive calls. No cut-off for these calls is given here.

What all share (assay type): cell-based
Experiment [1] deals with Cystic fibrosis transmembrane conductance regulator (Homo sapiens), P13569 [F508del]. The experiment in a line: Corrector activity at CFTR F508del mutant (unknown origin) expressed in forskolin/VX-770-stimulated human CFBE41o- cells co-expressing HS-YFP assessed as increase in iodide influx measuring HS-YFP quenching at 2 to 10 uM incubated for 24 hrs by fluorescent method. The following applies: dose microM 2-10, time 24.0 hrs. In a few lines:
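CFBE41o- bronchial epithelial cells stably expressing F508del-CFTR and halide-sensitive YFP, incubated 24 h with compound at 2 and 10 μM, vehicle (DMSO), or VX-809 (1 μM) as positive control. F508del-CFTR activity at the plasma membrane was then read as the rate of HS-YFP quenching caused by iodide influx.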

For experiment [2] the test system is unchanged. The experiment can be described thus: Potentiation of CFTR F508del mutant (unknown origin) expressed in human CFBE41o- cells co-expressing HS-YFP assessed as increase in halide influx measuring HS-YFP quenching measured after acute treatment at 2 to 20 uM for 20 mins in presence of forskolin by fluorescent method. As to conditions: filed as opener, dose microM 2-20, time 20.0 min. Summed up: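 CFBE41o- cells stably co-expressing F508del-CFTR and HS-YFP were held 24 h at 32°C to rescue mutant trafficking. Cells were then acutely treated with compound (2 and 20 μM) plus forskolin (20 μM). Controls were forskolin alone and forskolin plus VX-770 (1 μM). Halide influx was read as the HS-YFP quenching rate.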

Experiment [3] shares this test system. The experiment can be described thus: Potentiation of CFTR F508 deletion mutant (unknown origin) expressed in CFBE41o- cells coexpressing HS-YFP assessed as increase in halide influx measuring HS-YFP quenching measured after acute treatment at 10 uM after 24 hrs in presence of forskolin and CFTR inhibitor-172 by fluorescent method.
Experiment [4] shares this test system. The experiment can be described thus: (§1) Potentiation of CFTR F508 deletion mutant (unknown origin) expressed in CFBE41o- cells coexpressing HS-YFP assessed as increase in iodide influx measuring HS-YFP quenching incubated for 20 mins in presence of forskolin by fluorescent method. As to conditions: filed as opener.
Experiment [5] deals with Cystic fibrosis transmembrane conductance regulator (Homo sapiens, UniProt P13569, F508DEL). The experiment is described as §1.
Sequence of Cystic fibrosis transmembrane conductance regulator (P13569 as listed by the source): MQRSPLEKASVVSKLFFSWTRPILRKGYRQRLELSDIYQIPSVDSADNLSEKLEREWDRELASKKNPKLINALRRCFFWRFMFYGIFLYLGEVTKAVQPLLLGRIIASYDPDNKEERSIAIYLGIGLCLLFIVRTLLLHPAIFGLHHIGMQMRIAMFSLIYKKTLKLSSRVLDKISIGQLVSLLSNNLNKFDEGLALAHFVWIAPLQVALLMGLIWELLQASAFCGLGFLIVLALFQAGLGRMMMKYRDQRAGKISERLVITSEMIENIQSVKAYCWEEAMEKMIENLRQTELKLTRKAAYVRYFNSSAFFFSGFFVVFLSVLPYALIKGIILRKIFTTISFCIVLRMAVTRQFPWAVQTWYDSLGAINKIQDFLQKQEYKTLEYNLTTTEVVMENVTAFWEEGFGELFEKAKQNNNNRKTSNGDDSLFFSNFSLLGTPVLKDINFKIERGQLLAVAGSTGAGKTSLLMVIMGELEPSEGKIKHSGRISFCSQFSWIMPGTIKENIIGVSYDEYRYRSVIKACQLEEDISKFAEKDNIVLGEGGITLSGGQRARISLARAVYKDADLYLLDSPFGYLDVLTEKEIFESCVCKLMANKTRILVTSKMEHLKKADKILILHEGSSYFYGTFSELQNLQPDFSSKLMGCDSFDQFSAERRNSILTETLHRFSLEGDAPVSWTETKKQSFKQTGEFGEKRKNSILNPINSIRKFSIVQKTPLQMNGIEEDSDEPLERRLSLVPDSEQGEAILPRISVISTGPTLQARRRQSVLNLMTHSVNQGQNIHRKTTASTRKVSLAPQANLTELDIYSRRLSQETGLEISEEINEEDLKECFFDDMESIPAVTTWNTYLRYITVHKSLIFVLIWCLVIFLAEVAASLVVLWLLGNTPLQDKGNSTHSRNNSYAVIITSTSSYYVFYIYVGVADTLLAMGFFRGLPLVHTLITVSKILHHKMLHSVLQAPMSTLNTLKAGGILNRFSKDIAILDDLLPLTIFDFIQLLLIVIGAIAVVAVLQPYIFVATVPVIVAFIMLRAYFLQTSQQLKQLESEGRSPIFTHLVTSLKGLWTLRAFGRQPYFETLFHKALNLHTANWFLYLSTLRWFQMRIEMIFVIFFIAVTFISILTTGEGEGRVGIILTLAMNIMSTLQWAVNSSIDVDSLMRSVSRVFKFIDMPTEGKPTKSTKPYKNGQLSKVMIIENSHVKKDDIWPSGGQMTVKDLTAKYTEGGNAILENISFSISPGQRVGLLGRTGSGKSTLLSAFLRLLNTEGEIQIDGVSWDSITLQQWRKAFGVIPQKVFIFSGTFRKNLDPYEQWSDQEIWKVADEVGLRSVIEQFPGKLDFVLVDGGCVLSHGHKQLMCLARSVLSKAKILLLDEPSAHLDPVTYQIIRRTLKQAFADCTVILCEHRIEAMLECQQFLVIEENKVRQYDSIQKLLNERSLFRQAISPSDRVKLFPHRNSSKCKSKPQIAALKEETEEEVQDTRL
The test system of experiment [6] is Cystic fibrosis transmembrane conductance regulator (Homo sapiens), P13569 [F508del]. The experiment can be described thus: Potentiation of CFTR F508 deletion mutant (unknown origin) expressed in CFBE41o- cells coexpressing HS-YFP assessed as increase in halide influx measuring HS-YFP quenching measured after acute treatment at 0.08 to 50 uM after 24 hrs in presence of forskolin by fluorescent method. The following applies: filed as opener, dose microM 0.08-50, time 24.0 hrs. In a few lines:
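Concentration-response on CFBE41o- cells co-expressing F508del-CFTR and HS-YFP, pre-incubated 24 h at 32°C to rescue maturation. Compound was added acutely over 80 nM–50 μM with forskolin. Controls were forskolin alone and VX-770 (1 μM). Activity was measured by HS-YFP quenching from halide influx.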

Experiment [7] shares this test system. The experiment can be described thus: Potentiation of CFTR F508 deletion mutant (unknown origin) expressed in CFBE41o- cells coexpressing HS-YFP assessed as increase in halide influx measuring HS-YFP quenching measured after acute treatment at 1 uM after 24 hrs in presence of forskolin and CFTR inhibitor-172 by fluorescent method.

Sequence of Cystic fibrosis transmembrane conductance regulator (Homo sapiens), P13569 [F508del] (P13569 as listed by the source): as above

Regarding `CCN(C(=O)c1ccc(I)cc1)c1nc(CC(=O)O)cs1`, the outcome in experiment [1] was inactive. Take `O=C(O)Cc1csc(NC(=O)c2ccc(I)cc2)n1`: the result in experiment [1] was inactive.

As to `CCOC(=O)Cc1csc(NC(=O)c2cc(OC)c(OC)c(OC)c2)n1`, in experiment [1], the outcome was inactive.

With `O=C(O)Cc1csc(NC(=O)c2ccccc2)n1`, the outcome in experiment [1] was inactive. On to `CCOC(=O)Cc1csc(NC(=O)c2ccc(I)cc2)n1`, for which the outcome in experiment [1] was inactive. By EC50 is commonly meant the concentration needed to bring the measured effect to its halfway point. For `CCOC(=O)Cc1csc(N(CC)C(=O)c2ccc(Cl)cc2)n1`, the result in experiment [2] and in experiment [6] was Active. The result in experiment [3] and in experiment [1] was inactive. The Emax in experiment [4] turned out to be 1.8. Moreover, in experiment [5], the EC50 is 1.8 µM.

For `CCOC(=O)Cc1csc(NC(=O)c2ccccc2)n1`, the outcome in experiment [1] was inactive. Same read-out and setting: with `COc1cc(C(=O)Nc2nc(CC(=O)O)cs2)cc(OC)c1OC` the entry was “inactive”; with `CCN(C(=O)c1cc(OC)c(OC)c(OC)c1)c1nc(CC(=O)O)cs1`, “inactive”; with `CCOC(=O)Cc1csc(N(CC)C(=O)c2cc(OC)c(OC)c(OC)c2)n1`, “inactive”.

In the case of `CC(C)(C)c1cc(C(C)(C)C)c(NC(=O)c2c[nH]c3ccccc3c2=O)cc1O`, the result in experiment [7] was inactive. As to `O=C(O)Cc1csc(NC(=O)c2ccc(Cl)cc2)n1`, in experiment [1], the outcome was inactive.

On to `CCN(C(=O)c1ccccc1)c1nc(CC(=O)O)cs1`, for which the result in experiment [1] was inactive. As for `CCOC(=O)Cc1csc(N(CC)C(=O)c2ccc(I)cc2)n1`, the result in experiment [2] and in experiment [6] was Active. Further, the result in experiment [3] and in experiment [1] was inactive. Besides, the Emax in experiment [4] came out at 1.9. Also, the 50% effective concentration (EC50) in experiment [5] stood at 3.2 µM. Regarding `CCOC(=O)Cc1csc(NC(=O)c2ccc(Cl)cc2)n1`, the result in experiment [1] was inactive. Still for that read-out and setting: under `CCOC(=O)Cc1csc(N(CC)C(=O)c2ccccc2)n1` stands “inactive”; under `CCN(C(=O)c1ccc(Cl)cc1)c1nc(CC(=O)O)cs1`, “inactive”.

Source of the values: ChEMBL document CHEMBL4665741, “Synthesis and biological evaluation of thiazole derivatives on basic defects underlying cystic fibrosis” (Bioorg Med Chem Lett, 2020).
